From ChEMBL document CHEMBL1129493 (J Med Chem, 1996)
In brackets after ≈: the same amount, converted by molar mass.

What was measured:
[1] = tested on: P388; test: Cytotoxic activity was evaluated against P388D1 tumor cells; assay type: functional, cell-based; conditions: Mus musculus
In short: (§1)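 Cytotoxicity was read by MTT dye reduction for suspension cultures or sulforhodamine B for monolayer cultures. For reversal of multidrug resistance, reserpine was added as reversing agent ([…] as printed).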

[2] = Cytotoxic activity was evaluated against L tumor cells; assay type: functional, cell-based; conditions: Mus musculus; in short: as §1
[3] = tested on: Mus musculus; test: Effect on life span of mice with intraperitoneally implanted P388/ADR Leukemic cells; assay type: functional
In short: (§2)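 CDF-1 female mice (18–20 g, 5 or 8/group); P388 or P388/ADR cells implanted ip at 1 × 10^6 cells. Dosing began 24 h later; agents suspended in 0.5% carboxymethyl cellulose plus 1% Tween 80, given sc or ip qd × 10. Read-out was percent increase in life span.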

[4] = tested on: A549; test: Cytotoxic activity evaluated against A549 tumor cells; conditions: Homo sapiens
[5] = tested on: Mus musculus; test: Effect on life span of mice with intracranially implanted P388 Leukemic cells; assay type: functional
In short: (§3)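 CDF-1 female mice (18–20 g, 5 or 8/group); P388 leukemia, maintained by in vivo serial passage, implanted intracranially at 1 × 10^5 cells. Treatment started 24 h later; test agents suspended in 0.5% carboxymethyl cellulose plus 1% Tween 80, given sc or ip qd × 10. Read-out was percent increase in life span versus controls.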

[6] = tested on: Vero; test: Cytotoxic Activity was evaluated against Vero tumor cells; assay type: functional, cell-based; conditions: Chlorocebus sabaeus; in short: as §1
[7] = tested on: U373 MG; test: Cytotoxic activity was evaluated against U373MG tumor cells; assay type: functional, cell-based, U-373MG ATCC; conditions: Homo sapiens; in short: as §1
[8] = Cytotoxic activity was evaluated against Daoy tumor cells; assay type: functional, cell-based; conditions: Homo sapiens; in short: as §1
[9] = tested on: Candida albicans; test: Minimum inhibitory concentration evaluated against Candida albicans; assay type: functional
[10] = tested on: Mus musculus; test: Effect on life span of mice with intraperitoneally implanted P388 Leukemic cells; assay type: functional; in short: as §2
[11] = biological target: T1, Dihydrofolate reductase (Homo sapiens, UniProt P00374); test: Inhibition of human recombinant Dihydrofolate reductase enzyme
T1 sequence (P00374 whole entry): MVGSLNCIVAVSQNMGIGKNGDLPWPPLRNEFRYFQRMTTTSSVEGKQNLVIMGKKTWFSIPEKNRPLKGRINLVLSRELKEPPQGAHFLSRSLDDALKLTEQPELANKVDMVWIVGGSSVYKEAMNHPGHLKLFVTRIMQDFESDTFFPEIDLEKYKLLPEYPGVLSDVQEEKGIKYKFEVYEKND

[12] = biological target: T2, Dihydrofolate reductase (Candida albicans, UniProt P22906); test: Inhibition of Dihydrofolate reductase enzyme from Candida albicans
T2 sequence (P22906 whole entry): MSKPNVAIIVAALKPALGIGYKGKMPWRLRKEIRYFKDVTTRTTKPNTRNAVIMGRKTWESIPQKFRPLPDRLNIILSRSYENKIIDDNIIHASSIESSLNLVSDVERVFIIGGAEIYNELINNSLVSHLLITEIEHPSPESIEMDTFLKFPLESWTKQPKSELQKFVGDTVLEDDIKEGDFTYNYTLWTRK

[13] = species: Mus musculus; test: Number of mice infected to that of total number of mice ([…]/[…]); assay type: functional, organism-based
[14] = tested on: U-87 MG; test: Cytotoxic activity was evaluated against U87MG tumor cells; assay type: functional, cell-based, U-87MG ATCC; conditions: Homo sapiens; in short: as §1
[15] = tested on: D54 cell line; test: Cytotoxic Activity was evaluated against D54 tumor cells; assay type: functional, cell-based; conditions: Homo sapiens; in short: as §1
[16] = tested on: NCI-H460; test: Cytotoxic Activity was evaluated against H460 tumor cells; assay type: functional, cell-based; conditions: Homo sapiens; in short: as §1
[17] = tested on: HCT-8; test: Cytotoxic Activity was evaluated against HCT-8 tumor cells; assay type: functional, cell-based; conditions: Homo sapiens; in short: as §1
[18] = species: Mus musculus; test: Effect on Pneumocystis carinii pneumonia in SCID mice in presence of leucovorin; assay type: functional
In short: (§4)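 SCID mice (10-11/group) were dosed prophylactically once daily from day 1 postinfection, 42 doses. Test drug in D5W was given ip, then leucovorin 12 mg/kg sc 30 min later. Trimethoprim 50 mg/kg plus sulfamethoxazole 250 mg/kg was given orally, and controls received D5W ip and sc. Lung impression smears were taken 24 h after the last dose and stained by immunofluorescence. Infection was scored 0-4 semilogarithmically, reported as mean ± SEM and as infected/total mice.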

[19] = species: Mus musculus; test: Effect on Pneumocystis carinii pneumonia in SCID mice; assay type: functional; in short: as §4
[20] = species: Mus musculus; test: Number of mice infected to tat of total number of mice ([…]/[…]); assay type: functional, organism-based
[21] = tested on: HCT-8; test: Activity was evaluated against HCT-8 tumor cells; assay type: functional, cell-based; conditions: Homo sapiens; in short: as §1
[22] = Relative concentration of compound in brain compared to concentration in plasma (9.4 ug/mL) at the time of tissue collection from mice; relative concentration; assay type: ADME, organism-based; conditions: mouse, read-out: Other
[23] = tested on: KB; test: Cytotoxic activity was evaluated against KBV-1 cells; assay type: functional, Homo sapiens; in short: as §1
[24] = tested on: P388; test: Cytotoxic activity was evaluated against P388/ADR + reserpine cells; assay type: functional, Mus musculus; in short: as §1
[25] = tested on: KB; test: Cytotoxic activity was evaluated against KBV-1 cells in presence of reserpine; assay type: functional, Homo sapiens; in short: as §1
[26] = tested on: P388; test: Cytotoxic activity was evaluated against P388D1/ADR cells; assay type: functional, Mus musculus; in short: as §1
[27] = tested on: MCF7; test: Cytotoxic activity was evaluated against MCF-7/ADR cells; assay type: functional, Homo sapiens; in short: as §1
[28] = tested on: MCF7; test: Cytotoxic activity was evaluated against MCF-7/ADR+Reserpine cells; assay type: functional, Homo sapiens; in short: as §1
[29] = tested on: MCF7; test: Cytotoxic Activity was evaluated against MCF-7 cells; assay type: functional, Homo sapiens; in short: as §1
[30] = tested on: P388; test: Cytotoxic Activity was evaluated against P388D1 cells; assay type: functional, Mus musculus; in short: as §1
[31] = tested on: KB 3-1; test: Cytotoxic activity was evaluated against KB3-1 cells; assay type: functional, Homo sapiens; in short: as §1
[32] = tested on: Candida albicans; test: Minimum inhibitory concentration was evaluated against Candida albicans; assay type: functional
[33] = tested on: 143B; test: Cytotoxic Activity was evaluated against 143B (TK-) tumor cells; assay type: functional, cell-based; conditions: Homo sapiens; in short: as §1
[34] = Relative concentration of compound (70 mg/Kg) in brain compared to concentration in plasma (160 ug/mL) at the time of tissue collection from rabbit; relative concentration; assay type: ADME, organism-based, Oryctolagus cuniculus; conditions: read-out: Activity
[35] = Relative concentration of compound (70 mg/Kg) in lung compared to concentration in plasma (160 ug/mL) at the time of tissue collection from rabbit; relative concentration; assay type: ADME, organism-based, Oryctolagus cuniculus; conditions: read-out: Activity
[36] = species: Mus musculus; test: Effect on Candida albicans nephritis and Meningitis in Immunosuppressed Mice brain; assay type: functional
In short: (§5)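 Immunosuppressed CD-1 female mice (10/group) given cyclophosphamide ip, 160 and 40 mg/kg on days -4 and -1; C. albicans 5 × 10^4 cfu/mouse iv via lateral tail vein. Sc dosing of 20 or 50 mg/kg in sesame oil at 3, 7, 24, 30 h post-inoculation; sulfamethoxazole 200 mg/kg ip in D5W given 1 h before each dose. Kidney and brain cultured at 48 h; log cfu/g tissue.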

[37] = tested on: Mus musculus; test: Effect on life span of mice with intraperitoneally implanted P388/ADR Leukemic cells at 10 mg/kg by subcutaneous injection; assay type: functional; in short: as §2
[38] = species: Mus musculus; test: Number of mice infected to that of total number of mice (2/11); assay type: functional, organism-based
[39] = species: Mus musculus; test: Effect on Candida albicans nephritis and Meningitis in Immunosuppressed Mice kidney; assay type: functional; in short: as §5
[40] = tested on: Mus musculus; test: Effect on life span of mice with intracranially implanted P388 Leukemic cells at 10 mg/kg by subcutaneous injection; assay type: functional; in short: as §3
[41] = tested on: Mus musculus; test: Effect on life span of mice with intraperitoneally implanted P388 Leukemic cells at 10 mg/kg by subcutaneous injection; assay type: functional; in short: as §2
[42] = species: Mus musculus; test: Effect on Pneumocystis carinii pneumonia in SCID mice in the presence of leucovorin; assay type: functional; in short: as §4
[43] = species: Mus musculus; test: Effect on Candida albicans nephritis and Meningitis in Immunosuppressed Mice brain in the presence of SMX; assay type: functional
In short: (§6)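 Immunosuppressed CD-1 female mice (10/group; cyclophosphamide 160 and 40 mg/kg ip on days -4 and -1) inoculated iv via lateral tail vein with 5 × 10^4 cfu C. albicans. Compound sc in 0.1 mL sesame oil (20 or 50 mg/kg) at 3, 7, 24, 30 h; sulfamethoxazole 200 mg/kg ip in D5W 1 h before each dose. Kidney and brain cultured at 48 h; log cfu/g tissue, duplicate or single experiments.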

[44] = Relative concentration of compound in brain compared to concentration in plasma (0.4 ug/mL) at the time of tissue collection from mice; relative concentration; assay type: ADME, organism-based; conditions: mouse, read-out: Activity
[45] = species: Mus musculus; test: Effect on Candida albicans nephritis and Meningitis in Immunosuppressed Mice kidney in the presence of SMX; assay type: functional; in short: as §6

| SMILES | IC50 [1] | IC50 [2] | IC50 [4] | IC50 [6] | IC50 [7] | IC50 [8] | MIC [9] | Ki [11] | Ki [12] | IC50 [14] | IC50 [15] | IC50 [16] | also measured |
| --- | --- | --- | --- | --- | --- | --- | --- | --- | --- | --- | --- | --- | --- |
| COc1ccc(OC)c(Cc2cnc3nc(N)nc(N)c3c2C)c1 [PIRITREXIM] | 21 nM | 76 nM | 24 nM | 30 nM | 55 nM | 70 nM | > 10 µg/mL | 0.025 nM | 1.9 nM | 48 nM | 230 nM | 260 nM | Increase in life-span [3]: -5%; Increase in life-span [5]: 0%; Increase in life-span [10]: 40%; No. of mice infected /total [13]: Number of mice infected to that of total number of mice ([…]/[…]); IC50 [17]: 68 nM; Infection score [18]: 3.27 |
| Nc1nc(=O)c2c([nH]1)NCC(CNc1ccc(C(=O)N[C@@H](CCC(=O)O)C(=O)O)cc1)N2C=O (some centres not stated) [LEUCOVORIN] |  |  |  |  |  |  |  |  |  |  |  |  | Infection score [19]: 3; No. of mice infected /total [20]: Number of mice infected to tat of total number of mice ([…]/[…]) |
| COc1cc(NCc2ccc3nc(N)nc(N)c3c2C)cc(OC)c1OC [TRIMETREXATE] | 2.7 nM | 4.7 nM | 5.3 nM | 16 nM | 9.6 nM | 12 nM | > 50 µg/mL |  | 1.9 nM | 11 nM | 60 nM |  | IC50 [21]: 1.8 nM; Kp [22]: 0.1 |
| COc1cccc2c1C(=O)c1c(O)c3c(c(O)c1C2=O)C[C@@](O)(C(=O)CO)C[C@@H]3O[C@H]1C[C@H](N)[C@H](O)[C@H](C)O1 [DOXORUBICIN] |  |  |  |  |  |  |  |  |  |  |  |  | Relative IC50 [23]: 61; Increase in life-span [3]: 30%; Relative IC50 [24]: 3.7 nM; Relative IC50 [25]: 1.6; Relative IC50 [26]: 28 nM; Increase in life-span [10]: 130%; Relative IC50 [27]: 200; Relative IC50 [28]: 1.5; Relative IC50 [29]: 1; Relative IC50 [30]: 1; Relative IC50 [31]: 1 |
| COc1cc(Cn2ccc3c4c(N)nc(N)nc4ccc32)cc(OC)c1OC |  |  |  |  |  |  |  | 0.006 nM | 0.23 nM |  |  |  | MIC [32]: 5 µg/mL (≈ 13.2 µM) |
| CN(Cc1cnc2nc(N)nc(N)c2n1)c1ccc(C(=O)N[C@@H](CCC(=O)O)C(=O)O)cc1 [METHOTREXATE] | 4.8 nM | 8.3 nM | 31 nM | 9.2 nM | 12 nM | 9 nM |  |  |  | 22 nM | 16 nM | 9.5 nM | IC50 [33]: 8.8 nM; Kp [34]: 0.006; Kp [35]: 0.05 |
| CCC(CC)n1c(C)cc2c3c(N)nc(N)nc3ccc21 | 0.12 nM | 0.6 nM | 0.4 nM | 1 nM | 2.3 nM | 2.3 nM | 0.025 µg/mL (≈ 0.0882 µM) | 0.0003 nM | 0.03 nM | 2.1 nM | 4.6 nM | 0.5 nM | Log cfu/g of tissue [36]: 3.6; Increase in life-span [37]: 20%; No. of mice infected /total [38]: Number of mice infected to that of total number of mice (2/[…]); Log cfu/g of tissue [39]: 3.4; IC50 [21]: 0.74 nM; Increase in life-span [40]: 50%; Increase in life-span [41]: 80%; Infection score [42]: 0.18; IC50 [33]: 0.8 nM; Log cfu/g of tissue [43]: 3.4; Kp [44]: 10; Log cfu/g of tissue [45]: 2.5 |
